Test results published in ChEMBL document CHEMBL2311438, “Synthesis and biological evaluation of 4-hydroxy-4-(4-methoxyphenyl)-substituted proline and pyrrolidin-2-ylacetic acid derivatives as GABA uptake inhibitors” (Bioorg Med Chem, 2013).
pIC50: −log10 of the molar value.

Legend:
[1] = Inhibition of GAT1-mediated [3H]GABA uptake in calf frontal cortex membrane fraction 2B compound preincubated for 10 mins by scintillation counting; assay type: cell membranes, Bos taurus
Procedure, shortened: (§1)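 50 nM [³H]GABA plus unlabelled GABA added, then 4 min at 37 °C. Stopped by filtration through glass-fibre filters presoaked in 0.9% NaCl, washed, scintillation counted. Triplicate; IC50 as mean ± SEM.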

Bos taurus [2] = species on record: Bos taurus; assay: Inhibition of GAT1-mediated [3H]GABA uptake in calf frontal cortex membrane fraction 2B assessed as remaining GABA uptake activity preincubated at 100 uM for 10 mins by scintillation counting; assay type: cell membranes
Procedure, shortened: (§2)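 Preliminary single-concentration screen giving percent remaining GABA uptake. Membranes were preincubated with compound for 10 min at 37 °C in Tris-HCl pH 7.2 saline with glucose. Then 50 nM [³H]GABA plus unlabelled GABA was added for 4 min at 37 °C. Filtration harvest onto NaCl-presoaked glass-fibre filters, saline washes, liquid scintillation counting. IC50 pursued only when uptake fell below 50%.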

Bos taurus [3] = species on record: Bos taurus; assay: Inhibition of GAT3-mediated [3H]GABA uptake in calf brain stem membrane fraction 2C assessed as remaining GABA uptake activity preincubated at 100 uM for 10 mins by scintillation counting; assay type: cell membranes; procedure, shortened: as §2
[4] = Inhibition of GAT3-mediated [3H]GABA uptake in calf brain stem membrane fraction 2C compound preincubated for 10 mins by scintillation counting; assay type: cell membranes, Bos taurus; procedure, shortened: as §1
[5] = Inhibition of GAT3-mediated [3H]GABA uptake in porcine brain stem membrane fraction 2C compound preincubated for 10 mins by scintillation counting; assay type: cell membranes, Sus scrofa; procedure, shortened: as §1
[6] = Inhibition of GAT1-mediated [3H]GABA uptake in porcine frontal cortex membrane fraction 2B compound preincubated for 10 mins by scintillation counting; assay type: cell membranes, Sus scrofa; procedure, shortened: as §1
Sus scrofa [7] = species on record: Sus scrofa; assay: Inhibition of GAT3-mediated [3H]GABA uptake in porcine brain stem membrane fraction 2C assessed as remaining GABA uptake activity preincubated at 100 uM for 10 mins by scintillation counting; assay type: cell membranes; procedure, shortened: as §2
Sus scrofa [8] = species on record: Sus scrofa; assay: Inhibition of GAT1-mediated [3H]GABA uptake in porcine frontal cortex membrane fraction 2B assessed as remaining GABA uptake activity preincubated at 100 uM for 10 mins by scintillation counting; assay type: cell membranes; procedure, shortened: as §2
[9] = Inhibition of GAT3-mediated [3H]GABA uptake in bovine brain stem membrane fraction 2C compound preincubated for 10 mins by scintillation counting; assay type: cell membranes, Bos taurus; procedure, shortened: as §1
[10] = Inhibition of GAT1-mediated [3H]GABA uptake in bovine frontal cortex membrane fraction 2B compound preincubated for 10 mins by scintillation counting; assay type: cell membranes, Bos taurus; procedure, shortened: as §1
Bos taurus [11] = species on record: Bos taurus; assay: Inhibition of GAT3-mediated [3H]GABA uptake in bovine brain stem membrane fraction 2C assessed as remaining GABA uptake activity preincubated at 100 uM for 10 mins by scintillation counting; assay type: cell membranes; procedure, shortened: as §2
Bos taurus [12] = species on record: Bos taurus; assay: Inhibition of GAT1-mediated [3H]GABA uptake in bovine frontal cortex membrane fraction 2B assessed as remaining GABA uptake activity preincubated at 100 uM for 10 mins by scintillation counting; assay type: cell membranes; procedure, shortened: as §2

Compound: COc1ccc([C@@]2(O)C[C@H](C(=O)O)N(CCC=C(c3ccccc3)c3ccccc3)C2)cc1
- pIC50 [1]: < 4.00
- Activity (Bos taurus [2]): > 50%
- Activity (Bos taurus [3]): > 50%
- pIC50 [4]: < 4.00

Compound: COc1ccc([C@@]2(O)CN[C@H](CC(=O)O)C2)cc1
- pIC50 [5]: < 4.00
- pIC50 [6]: < 4.00
- Activity (Sus scrofa [7]): > 50%
- Activity (Sus scrofa [8]): > 50%

Compound: COc1ccc([C@@]2(O)C[C@@H](C(=O)O)N(CCC=C(c3ccccc3)c3ccccc3)C2)cc1
- pIC50 [9]: < 4.00
- pIC50 [10]: < 4.00
- Activity (Bos taurus [11]): > 50%
- Activity (Bos taurus [12]): > 50%

Compound: COc1ccc([C@@]2(O)C[C@H](CC(=O)O)N(CCC=C(c3sccc3C)c3sccc3C)C2)cc1
- pIC50 [5]: < 4.00
- pIC50 [6]: 3.94
- Activity (Sus scrofa [7]): > 50%

Compound: COc1ccc([C@]2(O)C[C@H](C(=O)O)N(CCC=C(c3ccccc3)c3ccccc3)C2)cc1
- pIC50 [1]: < 4.00
- Activity (Bos taurus [2]): > 50%
- Activity (Bos taurus [3]): > 50%
- pIC50 [4]: < 4.00

Compound: COc1ccc(C(OCCN2C[C@](O)(c3ccc(OC)cc3)C[C@H]2CC(=O)O)(c2ccc(OC)cc2)c2ccc(OC)cc2)cc1
- pIC50 [5]: 4.18
- pIC50 [6]: 4.32

Compound: COc1ccc(C(OCCN2C[C@@](O)(c3ccc(OC)cc3)C[C@H]2CC(=O)O)(c2ccc(OC)cc2)c2ccc(OC)cc2)cc1
- pIC50 [5]: 4.10
- pIC50 [6]: 4.12

Compound: COc1ccc([C@@]2(O)CN[C@H](C(=O)O)C2)cc1
- pIC50 [5]: < 4.00
- pIC50 [6]: < 4.00
- Activity (Sus scrofa [7]): > 50%
- Activity (Sus scrofa [8]): > 50%

Compound: COc1ccc([C@]2(O)C[C@H](CC(=O)O)N(CCC=C(c3sccc3C)c3sccc3C)C2)cc1
- pIC50 [5]: < 4.00
- pIC50 [6]: < 4.00
- Activity (Sus scrofa [7]): > 50%
- Activity (Sus scrofa [8]): > 50%

Compound: COc1ccc(C(OCCN2C[C@](O)(c3ccc(OC)cc3)C[C@@H]2C(=O)O)(c2ccc(OC)cc2)c2ccc(OC)cc2)cc1
- pIC50 [6]: 4.15
- pIC50 [9]: < 4.00
- Activity (Bos taurus [11]): > 50%

Compound: COc1ccc(C(OCCN2C[C@@](O)(c3ccc(OC)cc3)C[C@@H]2CC(=O)O)(c2ccc(OC)cc2)c2ccc(OC)cc2)cc1
- pIC50 [5]: 4.18
- pIC50 [6]: 4.23

Compound: COc1ccc([C@]2(O)CN[C@@H](C(=O)O)C2)cc1
- pIC50 [5]: < 4.00
- pIC50 [6]: < 4.00
- Activity (Sus scrofa [7]): > 50%
- Activity (Sus scrofa [8]): > 50%

Compound: COc1ccc([C@]2(O)C[C@@H](C(=O)O)N(CCC=C(c3ccccc3)c3ccccc3)C2)cc1
- pIC50 [9]: 3.63
- pIC50 [10]: < 4.00
- Activity (Bos taurus [12]): > 50%

Compound: COc1ccc([C@]2(O)CN[C@@H](CC(=O)O)C2)cc1
- pIC50 [5]: < 4.00
- pIC50 [6]: < 4.00
- Activity (Sus scrofa [7]): > 50%
- Activity (Sus scrofa [8]): > 50%

Compound: COc1ccc(C(OCCN2C[C@](O)(c3ccc(OC)cc3)C[C@H]2C(=O)O)(c2ccc(OC)cc2)c2ccc(OC)cc2)cc1
- pIC50 [9]: 4.53
- pIC50 [10]: 4.35

Compound: COc1ccc([C@@]2(O)C[C@@H](CC(=O)O)N(CCC=C(c3sccc3C)c3sccc3C)C2)cc1
- pIC50 [5]: 3.91
- pIC50 [6]: < 4.00
- Activity (Sus scrofa [8]): > 50%

Compound: COc1ccc(C(OCCN2C[C@@](O)(c3ccc(OC)cc3)C[C@@H]2C(=O)O)(c2ccc(OC)cc2)c2ccc(OC)cc2)cc1
- pIC50 [5]: 4.42
- pIC50 [6]: 4.25

Compound: COc1ccc(C(OCCN2C[C@@](O)(c3ccc(OC)cc3)C[C@H]2C(=O)O)(c2ccc(OC)cc2)c2ccc(OC)cc2)cc1
- pIC50 [9]: 4.20
- pIC50 [10]: 4.17

Compound: COc1ccc([C@]2(O)C[C@@H](CC(=O)O)N(CCC=C(c3sccc3C)c3sccc3C)C2)cc1
- pIC50 [5]: 3.91
- pIC50 [6]: < 4.00
- Activity (Sus scrofa [8]): > 50%

Compound: COc1ccc(C(OCCN2C[C@](O)(c3ccc(OC)cc3)C[C@@H]2CC(=O)O)(c2ccc(OC)cc2)c2ccc(OC)cc2)cc1
- pIC50 [5]: 4.18
- pIC50 [6]: 4.19
